16 compounds from PubChem BioAssay can be followed below.

Usually viability stands for a read-out of living cells in per cent, often relative to untreated cells. The inhibition is the share of the control response that was lost under treatment.

The nature of experiment [1]: S. cerevisiae growth inhibition in permissive medium (OD615), pilot counter-assay for S. cerevisiae lifespan shortening project, permissive growth control (AID 705;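 active = growth inhibition above 25% in both replicates, a cutoff set 3 SD above the mean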). The note with it: OD615, 24 h, at 10 µM, active compounds read high. The method, boiled down: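 System – S. cerevisiae with engineered DeaD lifespan system · Buffer or medium – SC raffinose/galactose permissive medium · Schedule – cells pre-grown 4 h, then 24 h compound exposure, 30 °C humidified · Technique – culture turbidity as optical density at 615 nm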

The nature of experiment [2]: S. cerevisiae growth inhibition in restrictive medium, OD615, pilot screen, restrictive growth control, yeast lifespan reduction project (AID 706;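 active = growth inhibition above a set limit, 3 SD over mean compound inhibition, in both replicates, cut at about 43% in these data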;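 note: modified DeaD lifespan yeast strain shifted to restrictive glucose medium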). Particulars: OD615, 48 h, at 10 µM, active compounds read high. The essentials:
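Material: engineered S. cerevisiae DeaD strain / Medium: glucose-based CSMM-D restrictive medium / Compound: single dose of 10 µM compound final, 0.25% DMSO / Timing: 4 h pre-incubation, 48 h exposure at 30 °C / Technique: OD615 absorbance reading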

A short description of experiment [3]: doxorubicin toxicity protection in MRP-1 cells – H69AR cells, CellTiter-Glo, duplicate, MRP-1 activator project, pilot screen (AID 807;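 active = viability increase at or above a cutoff of the median across tested compounds plus 3 SD, cut at about 8.5% in these data, passing the limit was not always enough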;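 note: compound pretreatment 18-22 h then 72 h combined with doxorubicin; 0% = doxorubicin alone and 100% = vehicle without doxorubicin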). The note with it: H69AR viability with doxorubicin, CellTiter-Glo luminescence; at 10 µM; active compounds read high. (In general: Cellular ATP, detected with luciferase, serves as a proxy for viable cell number.)
The nature of experiment [4]: viability of HCT116 without oncogenic beta-catenin – human colon tumor cells, pilot screen (AID 823;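 active = cell viability at or below a set limit in both duplicate runs, the limit being the all-compound median minus 4 SD, cut at about 23% in these data, passing the limit was not always enough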;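 note: 0% = wells killed by 20 µM Hyamine and 100% = untreated DMSO cell wells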). The note with it: HCT116 beta-catenin knockout viability, CellTiter-Glo, 60 h; at 10 µM; active compounds read low.
A short description of experiment [5]: viability of PTEN-null HCT116 cells – cell-based, HCT116 clonal line, CellTiter-Glo, pilot screen (AID 824;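 active = viability at or below 27.92% in each of two runs, the all-compound median minus 4 SD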;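 note: 0% = 20 µM Hyamine control and 100% = vehicle cell control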). The note with it: HCT116 PTEN-deleted viability, 60 h, at 10 µM, active compounds read low.
A short description of experiment [6]: RAM pathway blockade in budding yeast – dse1pr::URA3 reporter, 5-FOA selection, pilot screen (AID 869;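 active = inhibition over a set limit, the all-compound mean plus 3 SD, in both replicate runs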;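 note: 0% = DMSO wells with no growth and 100% = 10 µM 1-NA-PP1 with full growth; RAM network block rescues cells from 5-FOA so hits raise OD615 growth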). The note with it: S. cerevisiae dse1pr::URA3 5-FOA growth, OD615, 2 d; at 10 µM; active compounds read high; strain carries analog-sensitive mutant Cbk1 kinase.
The nature of experiment [7]: RAM signaling pathway blockade in yeast – S. cerevisiae, Pdr1DBD-CYC8 efflux-inhibited sensitized strain, primary screen (AID 1298).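 Note: 0% = DMSO untreated cells without growth and 100% = 10 µM 1-NA-PP1 full growth; higher means more yeast growth rescued from 5-FOA killing.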 The note with it: S. cerevisiae cbk1-as DSE1-URA3 strain, 5-FOA growth OD615, 2 d; at 50 µM; active compounds read high.

SMILES strings stand for the structures. A number with no mark means an inactive call. Inconclusive results are not listed. Active and inactive are the calls of the source.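 Rule for the calls, unless noted: active = RAM network inhibition above 8.4% in each of two replicates, 3 SD over the compound average; inconclusive = above 8.4% inhibition in only one replicate; inactive = 8.4% inhibition or less in each replicate.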

Consider `CCOC(=O)N1CCN(C(=O)C2CCN(Cc3nc(-c4ccccc4C)oc3C)CC2)CC1`, for which the growth inhibition was -13.5% in experiment [1] and -31.5% in experiment [2]. Moreover, the viability increase in experiment [3] was -1.65%. Moreover, the viability is 85.3% in experiment [4] and 88% in experiment [5]. Moreover, the inhibition in experiment [6] is 0.75%. In addition, the RAM network inhibition in experiment [7] was 1.63%.

In the case of `Cn1c(=O)[nH]c(=O)c2c1nc(SCCN1CCOCC1)n2CCCc1ccccc1`, the growth inhibition in experiment [1] is -6.32%; in experiment [2] it was -14.4%. Further, in experiment [3], the viability increase is -3.69%. Moreover, the values for the viability in experiment [4] and in experiment [5] were 96.8% and 85.5%, respectively. Besides, in experiment [6], the inhibition was 0.63%. The RAM network inhibition in experiment [7] is 4.46%.

With `COc1ccc(C2NC(=O)NC(C)=C2C(=O)Nc2cccc(C)c2C)cc1` (configuration not stated), the growth inhibition in experiment [1] is -6.41%; in experiment [2], 1.47%. Further, the viability increase in experiment [3] was -1.09%. In addition, the viability in experiment [4] was 101%; in experiment [5], 103%. Also, the inhibition in experiment [6] is 0.77%. For the same compound, in experiment [7], the RAM network inhibition was 1.64%.

Turning to `CCOC(=O)CSC1=C(C#N)C(c2ccccc2OC)CC(=O)N1` (configuration not stated), the values for the growth inhibition in experiment [1] and in experiment [2] were -14% and -1.51%, respectively. Also, the viability increase in experiment [3] was -6.53%. Further, the figures for the viability in experiment [4] and in experiment [5] were 27.5% and 27.4% (active), respectively. For the same compound, in experiment [6], the inhibition was 0.27%. Moreover, the RAM network inhibition in experiment [7] is -0.77%.

With `COc1cccc(N(CC(=O)Nc2cccc(F)c2)S(C)(=O)=O)c1`, the growth inhibition was -5.09% in experiment [1] and -12.3% in experiment [2]. Further, the viability increase in experiment [3] is -1.38%. The viability was 91.1% in experiment [4] and 97.5% in experiment [5]. Also, the inhibition in experiment [6] is 0.965%. The RAM network inhibition in experiment [7] was 3.51%.

Consider `COc1ccc(C(=O)NCC(c2cccnc2)N2CCN(c3ccccc3OC)CC2)cc1OC` (configuration not stated), for which the growth inhibition in experiment [1] was -7.95%; in experiment [2], -2.41%. Moreover, the viability increase in experiment [3] was -3.05%. Besides, the viability was 89.4% in experiment [4] and 91% in experiment [5]. The inhibition in experiment [6] is 1.16%. The RAM network inhibition in experiment [7] is 2.21%.

For the compound `CCCCn1c(CNC(=O)C(C)(C)C)nc2ccccc21`, the growth inhibition was -11.1% in experiment [1] and -12% in experiment [2]. Also, the viability increase in experiment [3] was -1.15%. Besides, the viability in experiment [4] was 98%; in experiment [5] it was 98.9%. The inhibition in experiment [6] is 0.25%. Also, in experiment [7], the RAM network inhibition was 5.15%.

In the case of `COc1ccccc1N1CCN(C(=O)c2sc3nc(-c4ccc(F)cc4)cn3c2C)CC1`, the growth inhibition in experiment [1] is -6.38%; in experiment [2] it was 2.76%. In addition, the viability increase in experiment [3] is -1.57%. Besides, the viability in experiment [4] is 57.6%; in experiment [5], 58.8%. Besides, the inhibition in experiment [6] was 0.235%. Moreover, the RAM network inhibition in experiment [7] is 1.42%.

For the compound `CC(=O)c1ccc(OCC(O)CN2CCCC(C)C2)cc1` (configuration not stated), the growth inhibition was 5.32% in experiment [1] and -4.29% in experiment [2]. Also, in experiment [3], the viability increase was -0.81%. The viability is 99.3% in experiment [4] and 96.7% in experiment [5]. The inhibition in experiment [6] was 1.98%. In addition, the RAM network inhibition in experiment [7] is 5.23%.

Turning to `CC(C)Cn1c(CNC(=O)c2ccccc2)nc2ccccc21`, the growth inhibition was -4.34% in experiment [1] and -13.4% in experiment [2]. The viability increase in experiment [3] was -2.23%. In addition, the viability is 99.6% in experiment [4] and 93.1% in experiment [5]. Also, the inhibition in experiment [6] was 0.785%. Further, the RAM network inhibition in experiment [7] is -0.78%.

`CCSc1nnc(NC(=O)c2cccc(OCc3c(C)noc3C)c2)s1`: the growth inhibition is 1.08% in experiment [1] and 21.9% in experiment [2]. Moreover, the viability increase in experiment [3] is 0.55%. The viability in experiment [4] was 98.2%; in experiment [5], 92.6%. For the same compound, the inhibition in experiment [6] was 2.79%. The RAM network inhibition in experiment [7] is 4.07%.

With `O=C(Nc1ccc2c(c1)OCO2)C(c1ccccc1)N1CCCCC1` (configuration not stated), the growth inhibition was -3.12% in experiment [1] and 0.37% in experiment [2]. For the same compound, in experiment [3], the viability increase is -1.69%. The viability in experiment [4] was 80.6%; in experiment [5] it was 93.2%. In addition, in experiment [6], the inhibition is 1.16%. Besides, in experiment [7], the RAM network inhibition was 2.51%.

`CCOC(=O)c1[nH]c(=O)[nH]c1CSc1nc(C)cc(C)n1`: the growth inhibition in experiment [1] is -4.23%; in experiment [2] it was 7.25%. For the same compound, the viability increase in experiment [3] was -3.65%. For the same compound, the values for the viability in experiment [4] and in experiment [5] were 102% and 96.9%, respectively. Further, the inhibition in experiment [6] is 0.985%. Moreover, in experiment [7], the RAM network inhibition was 5.37%.

`O=C(O)CCC(=O)c1ccc2c(c1)OCCO2`: the growth inhibition in experiment [1] is -6.04%; in experiment [2], 8.29%. Moreover, the viability increase in experiment [3] is -1.32%. Besides, the figures for the viability in experiment [4] and in experiment [5] were 101% and 103%, respectively. Besides, the inhibition in experiment [6] is 1.79%. For the same compound, the RAM network inhibition in experiment [7] was -1.36%.

For the compound `CCCc1cc(C(=O)NCc2ccc(OC)cc2)no1`, the growth inhibition in experiment [1] was -7.46%; in experiment [2], 18.4%. For the same compound, the viability increase in experiment [3] was -0.95%. In addition, the viability in experiment [4] is 107%; in experiment [5], 99.3%. Besides, in experiment [6], the inhibition was 1.78%. In experiment [7], the RAM network inhibition is -0.68%.

For the compound `COc1ccc(C2(CNC(C)=O)CCOCC2)cc1OC`, the growth inhibition in experiment [1] is -14.1%; in experiment [2], -2.29%. Also, the viability increase in experiment [3] is 1.21%. For the same compound, the viability in experiment [4] was 103%; in experiment [5], 97.8%. Besides, in experiment [6], the inhibition is 2.54%. Besides, in experiment [7], the RAM network inhibition was -0.32%.
